Test results taken from ChEMBL document CHEMBL4431376, “CZ415, a Highly Selective mTOR Inhibitor Showing in Vivo Efficacy in a Collagen Induced Arthritis Model” (ACS Med Chem Lett, 2016).

Legend:
[1] = Intrinsic clearance in pooled cryopreserved human hepatocytes at 1 uM incubated up to 90 mins by LC-MS/MS analysis; format: ADME, cell-based, Hepatocyte; conditions: 1.5 h
Summary of the method: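 Metabolic stability was assessed in liver microsomes (rat, dog, human) and hepatocytes (dog, human). Intrinsic clearance was calculated as μL/min/g liver.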

[2] = Protein binding in rat plasma; format: ADME, cell-free; conditions: read-out: PPB (converted)
Summary of the method: (§1)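 Plasma protein binding was determined in rat, mouse and human plasma, expressed as % bound.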

[3] = Protein binding in mouse plasma; format: ADME, cell-free; conditions: read-out: PPB (converted); summary of the method: as §1
[4] = Protein binding in human plasma; format: ADME, cell-free; conditions: read-out: PPB (converted); summary of the method: as §1
[5] = Plasma clearance in Sprague-Dawley rat at 1 mg/kg, iv as bolus dose or 3 mg/kg, po administered through gavage measured up to 8 hrs by LC-MS/MS analysis; format: ADME, organism-based
Summary of the method: (§2)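 Rats (n = 3 per route) given a 1 mg/kg intravenous bolus or 3 mg/kg as an oral solution. Vehicle was 5% DMSO/95% (10% Kleptose). Plasma concentration was followed over time to derive PK parameters and oral bioavailability. Clearance was also expressed relative to liver blood flow.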

[6] = Blood clearance in Sprague-Dawley rat at 1 mg/kg, iv as bolus dose or 3 mg/kg, po administered through gavage measured up to 8 hrs by LC-MS/MS analysis; format: ADME, organism-based; conditions: whole blood; summary of the method: as §2
[7] = Plasma clearance in Sprague-Dawley rat at 1 mg/kg, iv as bolus dose or 3 mg/kg, po administered through gavage measured up to 8 hrs by LC-MS/MS analysis relative to liver blood flow; format: ADME, organism-based; conditions: in vivo; summary of the method: as §2
[8] = Volume of distribution at steady state in Sprague-Dawley rat at 1 mg/kg, iv as bolus dose or 3 mg/kg, po administered through gavage measured up to 8 hrs by LC-MS/MS analysis; format: ADME, organism-based; conditions: in vivo, read-out: Vdss; summary of the method: as §2
[9] = Cmax in Sprague-Dawley rat at 1 mg/kg, iv as bolus dose by LC-MS/MS analysis; format: ADME, organism-based; design: dose 1 mg/kg, route intravenous; conditions: in vivo; summary of the method: as §2
[10] = Cmax in Sprague-Dawley rat at 3 mg/kg, po administered through gavage by LC-MS/MS analysis; format: ADME, organism-based; design: dose 3 mg/kg, route oral; conditions: in vivo; summary of the method: as §2
[11] = Mean residence time in Sprague-Dawley rat at 1 mg/kg, iv as bolus dose or 3 mg/kg, po administered through gavage by LC-MS/MS analysis; format: ADME, organism-based; conditions: in vivo; summary of the method: as §2
[12] = AUC (0 to infinity) in Sprague-Dawley rat at 1 mg/kg, iv as bolus dose by LC-MS/MS analysis; format: ADME, organism-based; design: dose 1 mg/kg, route intravenous, time infinity; conditions: in vivo; summary of the method: as §2
[13] = AUC (0 to infinity) in Sprague-Dawley rat at 3 mg/kg, po administered through gavage by LC-MS/MS analysis; format: ADME, organism-based; design: dose 3 mg/kg, route oral, time infinity; conditions: in vivo; summary of the method: as §2
[14] = Oral bioavailability in Sprague-Dawley rat at 3 mg/kg administered through gavage measured up to 8 hrs by LC-MS/MS analysis; format: ADME, organism-based; conditions: in vivo; summary of the method: as §2
[15] = Tmax in Sprague-Dawley rat at 3 mg/kg, po administered through gavage by LC-MS/MS analysis; format: ADME, organism-based; conditions: in vivo; summary of the method: as §2
Mus musculus [16] = experiment: Anti-inflammatory activity in DBA/1 OlaHsd mouse immunized with bovine type2 collagen in Freund's complete adjuvant assessed as reduction in AUC of clinical arthritis score at 10 mg/kg, po bid administered starting on day 22 post immunization until day 33 post immunization relative to control; format: functional; design: scale not given: the % may be the effect or the level left; conditions: in the assay text read “until day 34 post immunization” for “until day 33 post immunization”
Summary of the method: (§3)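 Semiestablished CIA design. Mice received bovine type II collagen at day 0 with a boost at day 21. Dosing at 10 mg/kg PO bid ran from day 22 to day 34, in 5% DMSO/95% (10% kleptose), n = 10 per group; normal controls n = 4. Paws were scored daily for erythema and swelling (0–5), summarized as AUC. Body weight was tracked over time.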

[17] = AUC in DBA/1 OlaHsd mouse immunized with bovine type2 collagen in Freund's complete adjuvant at 10 mg/kg, po bid administered starting on day 22 post immunization measured on day 31 post immunization; format: ADME, organism-based; conditions: in vivo
Summary of the method: (§4)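 Blood drug levels were measured on study day 31 in CIA mice dosed at 10 mg/kg PO bid (n = 10), with vehicle 5% DMSO/95% (10% kleptose). AUC and Cmax were derived from these levels. Time above EC50 was judged against the human whole-blood IFNγ assay EC50 and the anti-CD3 mouse PK/PD EC50.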

[18] = Cmax in DBA/1 OlaHsd mouse immunized with bovine type2 collagen in Freund's complete adjuvant at 10 mg/kg, po bid administered starting on day 22 post immunization measured on day 31 post immunization; format: ADME, organism-based; design: dose 10 mg/kg, route oral; conditions: in vivo; summary of the method: as §4
Mus musculus [19] = experiment: Time duration for free plasma concentration stays above invivo EC50 in DBA/1 OlaHsd mouse immunized with bovine type2 collagen in Freund's complete adjuvant at 10 mg/kg, po bid administered starting on day 22 post immunization measured on day 31 post immunization; format: ADME, organism-based; conditions: in vivo; summary of the method: as §4
[20] = Toxicity in DBA/1 OlaHsd mouse immunized with bovine type2 collagen in Freund's complete adjuvant assessed as body weight loss at 10 mg/kg, po bid administered starting on day 22 post immunization measured on day 26 post immunization; format: organism-based; conditions: in vivo; summary of the method: as §3
Mus musculus [21] = experiment: Time duration for free plasma concentration stays above invitro EC50 for human whole blood in DBA/1 OlaHsd mouse immunized with bovine type2 collagen in Freund's complete adjuvant at 10 mg/kg, po bid administered starting on day 22 post immunization measured on day 31 post immunization; format: ADME, organism-based; conditions: in vivo; summary of the method: as §4
Mus musculus [22] = species on record: Mus musculus; experiment: animal or person; conditions: C57BL/6J
Mus musculus [23] = species on record: Mus musculus; experiment: animal or person; conditions: C57BL/6J; remark: listed apart in the source

CLH [1]: <= 0.5 microL/min/g
fraction unbound [2]: 0.31
fraction unbound [3]: 0.11
fraction unbound [4]: 0.19
clearance [5]: 49 mL/min/kg
clearance [6]: 41 mL/min/kg
CL [7]: 45%
Vd [8]: 3.1 L/kg
Cmax [9]: 710 nM
Cmax [10]: 430 nM
MRT [11]: 66 min
AUC(0-inf) [12]: 0.76 µM·h
AUC(0-inf) [13]: 1 µM·h
bioavailability [14]: 44%
Tmax [15]: 30 min
AUC [17]: 14 µM·h
Cmax [18]: 1700 nM
Time (Mus musculus [19]): <= 8 hr
Time (Mus musculus [21]): <= 8 hr
EC50 (Mus musculus [22]): 55 nM
EC50 (Mus musculus [23]): 220 nM
Structure (SMILES): CCNC(=O)Nc1ccc(-c2nc(N3CCOC[C@@H]3C)c3c(n2)C(C)(C)S(=O)(=O)C3)cc1
Activity (Mus musculus [16]): 59%
Activity [20]: Non-Toxic
